Active and inactive are the calls of the source. The calls are words filed in the database; no cut-off is given here.
Legend:
NCI-H1975 [1] = assay: Induction of apoptosis in human NCI-H1975 cells assessed as early apoptotic cells at 2.5 uM incubated for 48 hrs by propidium iodide and annexin-V FITC staining based flow cytometry (reference value: 6.67 %); type: functional
[2] = target: T1, Histone deacetylase (Homo sapiens) (UniProt Q13547+O15379+Q9UBN7+Q92769+Q9UQL6+Q8WUI4+Q9BY41+Q96DB2+P56524+Q9UKV0+Q969S8); assay: Inhibition of HDAC in human NCI-H1975 cells assessed as increase in histone H3 acetylation after 48 hrs by Western blot analysis; type: cell-based; conditions: dose 0.5-5 µM
Method in brief: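 Cells were treated with compound for 48 h and lysed on ice for 30 min in RIPA buffer with protease and phosphatase inhibitors. Lysates were cleared at 14000 g, 4 °C, and protein quantified by BCA. Samples were boiled in loading buffer, run on 10–12% SDS-PAGE and transferred to PVDF. Membranes were blocked 2 h, incubated in primary antibody overnight at 4 °C, then in secondary antibody 2 h at room temperature.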

NCI-H838 = assay: Antiproliferation activity against human NCI-H838 cells incubated for 72 hrs by MTT assay; type: functional, cell-based; conditions: NCI-H838, 72 h
NCI-H1975 [3] = assay: Induction of apoptosis in human NCI-H1975 cells assessed as late apoptotic cells at 5 uM incubated for 48 hrs by propidium iodide and annexin-V FITC staining based flow cytometry (Rvb =4.20 %); type: functional
[4] = target: Epidermal growth factor receptor (Homo sapiens, UniProt P00533, L858R/T790M); assay: Inhibition of EGFR L858R/T790M (unknown origin) by mobility shift assay
NCI-H1975 [5] = assay: Induction of apoptosis in human NCI-H1975 cells assessed as viable cells at 0.5 uM incubated for 48 hrs by propidium iodide and annexin-V FITC staining based flow cytometry (Rvb =88.95% ); type: functional; conditions: read-out: Activity
[6] = target: Receptor tyrosine-protein kinase erbB-2 (Homo sapiens, UniProt P04626); assay: Inhibition of HER2 (unknown origin) by mobility shift assay
Method in brief: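 In vitro kinase activity was measured by mobility shift assay, run by a contract provider.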

L02 = assay: cytotoxicity against human HL-7702 cells assessed as reduction of cell viability incubated for 72 hrs by MTT assay; type: ADME, cell-based; conditions: L02, 72 h
[7] = target: T1, Histone deacetylase (Homo sapiens); assay: Inhibition of HDAC in human NCI-H1975 cells assessed as increase in histone H3 acetylation at 2.5 uM after 1 to 12 hrs by Western blot analysis; type: cell-based; conditions: time lower 1.0 hrs, time upper […]
NCI-H1975 [8] = assay: Antiinvasive activity against human NCI-H1975 cells measured after 72 hrs by crystal violet dye-based transwell assay; type: functional, cell-based; conditions: dose 0.5-5 µM
Method in brief: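 NCI-H1975 cells, 1 × 10⁴/well, seeded in serum-free medium in the upper chamber of a transwell insert. The lower chamber held 10% FBS medium with compound at the indicated dilutions, for 72 h. Non-invading cells were swabbed off. Cells on the membrane underside were fixed in 10% buffered formalin for 1 h, stained with crystal violet for 1 h, and imaged in three random fields.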

Epidermal growth factor receptor, sequence (P00533 25-1210 T790M/L858R limits assumed): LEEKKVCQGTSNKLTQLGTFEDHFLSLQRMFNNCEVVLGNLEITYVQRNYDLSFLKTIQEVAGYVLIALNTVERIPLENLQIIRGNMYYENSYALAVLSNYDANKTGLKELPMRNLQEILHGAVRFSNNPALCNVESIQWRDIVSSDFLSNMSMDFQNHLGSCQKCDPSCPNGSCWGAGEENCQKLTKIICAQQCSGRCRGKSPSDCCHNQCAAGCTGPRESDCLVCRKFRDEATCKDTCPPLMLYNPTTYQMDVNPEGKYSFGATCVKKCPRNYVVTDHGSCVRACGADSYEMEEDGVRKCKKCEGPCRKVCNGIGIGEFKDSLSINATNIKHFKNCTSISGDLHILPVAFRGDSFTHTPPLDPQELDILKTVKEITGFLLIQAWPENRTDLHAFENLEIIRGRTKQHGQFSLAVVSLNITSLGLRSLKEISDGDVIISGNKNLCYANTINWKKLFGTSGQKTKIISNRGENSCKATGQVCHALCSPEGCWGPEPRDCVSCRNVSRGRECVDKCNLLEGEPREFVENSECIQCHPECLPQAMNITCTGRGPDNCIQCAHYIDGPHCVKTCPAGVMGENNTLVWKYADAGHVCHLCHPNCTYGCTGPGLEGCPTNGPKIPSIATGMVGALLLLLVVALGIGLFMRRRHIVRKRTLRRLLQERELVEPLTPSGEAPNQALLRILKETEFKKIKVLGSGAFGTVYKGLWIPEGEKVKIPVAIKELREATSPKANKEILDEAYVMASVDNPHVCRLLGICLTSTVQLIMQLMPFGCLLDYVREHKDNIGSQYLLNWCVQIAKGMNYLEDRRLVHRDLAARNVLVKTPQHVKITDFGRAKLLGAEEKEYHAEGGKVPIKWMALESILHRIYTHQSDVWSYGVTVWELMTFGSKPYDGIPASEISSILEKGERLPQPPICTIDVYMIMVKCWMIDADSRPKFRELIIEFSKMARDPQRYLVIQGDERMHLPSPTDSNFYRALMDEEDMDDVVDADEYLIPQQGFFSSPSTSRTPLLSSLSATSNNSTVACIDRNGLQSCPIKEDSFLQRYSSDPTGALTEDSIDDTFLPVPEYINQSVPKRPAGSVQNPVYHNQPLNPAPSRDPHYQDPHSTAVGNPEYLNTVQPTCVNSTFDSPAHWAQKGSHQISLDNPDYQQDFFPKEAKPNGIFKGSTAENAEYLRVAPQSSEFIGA
Receptor tyrosine-protein kinase erbB-2, sequence (P04626 whole entry): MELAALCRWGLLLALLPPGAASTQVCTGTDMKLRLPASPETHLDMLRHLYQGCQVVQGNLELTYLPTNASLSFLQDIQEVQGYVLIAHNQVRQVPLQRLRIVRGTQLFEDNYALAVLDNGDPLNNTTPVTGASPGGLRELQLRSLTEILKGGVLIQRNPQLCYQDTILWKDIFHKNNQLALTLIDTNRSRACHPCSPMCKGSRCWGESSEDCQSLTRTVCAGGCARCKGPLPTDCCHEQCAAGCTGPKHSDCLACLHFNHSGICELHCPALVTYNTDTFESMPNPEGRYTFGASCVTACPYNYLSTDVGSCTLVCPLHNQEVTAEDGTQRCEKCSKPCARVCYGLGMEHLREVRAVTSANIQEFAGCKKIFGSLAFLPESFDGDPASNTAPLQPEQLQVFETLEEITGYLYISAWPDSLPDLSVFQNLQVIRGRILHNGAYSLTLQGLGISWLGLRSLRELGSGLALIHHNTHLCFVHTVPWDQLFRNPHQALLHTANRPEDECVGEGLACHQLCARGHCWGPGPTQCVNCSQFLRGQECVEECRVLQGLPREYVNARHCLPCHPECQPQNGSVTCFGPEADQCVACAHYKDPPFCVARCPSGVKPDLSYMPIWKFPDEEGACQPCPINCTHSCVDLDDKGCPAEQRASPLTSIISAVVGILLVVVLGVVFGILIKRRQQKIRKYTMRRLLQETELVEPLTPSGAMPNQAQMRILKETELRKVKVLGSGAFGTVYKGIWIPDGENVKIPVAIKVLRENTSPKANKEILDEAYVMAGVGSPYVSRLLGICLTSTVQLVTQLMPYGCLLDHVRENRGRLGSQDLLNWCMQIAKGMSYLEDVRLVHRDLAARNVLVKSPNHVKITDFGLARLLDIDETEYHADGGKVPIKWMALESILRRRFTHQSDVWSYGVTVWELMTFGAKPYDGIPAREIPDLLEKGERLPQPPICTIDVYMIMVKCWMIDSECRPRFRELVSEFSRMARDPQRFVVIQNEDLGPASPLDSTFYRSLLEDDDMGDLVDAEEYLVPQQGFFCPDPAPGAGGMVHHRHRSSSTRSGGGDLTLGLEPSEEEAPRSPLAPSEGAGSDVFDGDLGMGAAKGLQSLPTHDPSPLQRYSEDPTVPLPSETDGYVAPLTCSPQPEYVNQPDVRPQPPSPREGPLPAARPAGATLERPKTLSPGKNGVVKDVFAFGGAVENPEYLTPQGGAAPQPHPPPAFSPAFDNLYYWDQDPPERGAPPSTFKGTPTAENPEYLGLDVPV

C=CC(=O)Nc1cc2c(Nc3ccc(F)c(Cl)c3)ncnc2cc1OCc1cn(CCCC(=O)NO)nn1
Activity (NCI-H1975 [1]): 31.38%
inhibition [2]: Dose-dependent effect
IC50 (NCI-H838): > 50 µM
Activity (NCI-H1975 [3]): 18.07%
IC50 [4]: 1.5 nM
viability at 0.5 µM (NCI-H1975 [5]): 62.6%
IC50 [6]: 5.7 nM
IC50 (L02): > 25 µM
inhibition [7]: Active
Activity (NCI-H1975 [8]): Dose-dependent effect
